Measurements published in ChEMBL document CHEMBL2216748 (J Med Chem, 2012).
Active and inactive are the calls of the source. No cut-off for these calls is given here.

Legend:
[1] = biological target: T1, Ribosyldihydronicotinamide dehydrogenase [quinone] (Homo sapiens) (UniProt P16083); test: Displacement of (S)-N4-(2-(4-(4-(4-methyl-3-(4-(pyridin-3-yl)pyrimidin-2-ylamino)phenylcarbamoyl)benzyl)piperazin-1-yl)ethyl)-N1-(15-oxo-19-((3aS,4S,6aR)-2-oxohexahydro-1H-thieno[3,4-d]imidazol-4-yl)-4,7,10-trioxa-14-azanonadecyl)-2-(4-(3-(trifluoromethyl)-3H-diazirin-3-yl)benzamido)succinamide from human recombinant NQO2 after 1 hr by silver staining-based SDS PAGE analysis
T1 sequence (whole entry): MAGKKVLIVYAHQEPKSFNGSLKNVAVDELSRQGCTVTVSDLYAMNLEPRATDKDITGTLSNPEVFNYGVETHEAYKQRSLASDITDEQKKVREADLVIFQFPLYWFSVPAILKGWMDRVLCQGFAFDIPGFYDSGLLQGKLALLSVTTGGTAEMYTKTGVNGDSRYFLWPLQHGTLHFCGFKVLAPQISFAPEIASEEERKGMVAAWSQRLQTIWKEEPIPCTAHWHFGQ
Method in brief: (§1)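 Human recombinant NQO2 (1 μg) was preincubated 30 min at 4 °C with competitor, then capture compound was added at 5 μM final (competitors 100 μM final) and equilibrated 1 h at 4 °C. Samples were UV-irradiated 10 min, pulled down on streptavidin beads and resolved by silver-stained SDS-PAGE.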

[2] = biological target: T1, Ribosyldihydronicotinamide dehydrogenase [quinone] (Homo sapiens); test: Displacement of (S)-N4-(3-(3-(2-((4-carbamimidoylphenylamino)methyl)-1-methyl-N-(pyridin-2-yl)-1H-benzo[d]imidazole-5-carboxamido)propanamido)propyl)-N1-(15-oxo-19-((3aS,4S,6aR)-2-oxohexahydro-1H-thieno[3,4-d]imidazol-4-yl)-4,7,10-trioxa-14-azanonadecyl)-2-(4-(3-(trifluoromethyl)-3H-diazirin-3-yl)benzamido)succinamide from NQO2 in human HepG2 cell lysate after 1 hr by capture compound based LC/MS analysis
Method in brief: (§2)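 Capture compound MS: 400 μg HepG2 or K562 lysate in capture buffer, precleared with streptavidin beads 30 min at 4 °C. Competition controls preincubated 30 min at 4 °C with free drug (10 μL of 1 mM). Capture compound (10 μL of 50 μM) equilibrated 1 h at 4 °C, UV-irradiated 10 min, streptavidin bead pulldown, on-bead trypsin digestion, nanoLC-MS/MS. Spectral counts compared capture vs competition (t test). HepG2 in quadruplicate, K562 in duplicate.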

[3] = biological target: T1, Ribosyldihydronicotinamide dehydrogenase [quinone] (Homo sapiens); test: (§3) Displacement of (S)-N4-(4-(3-(2-((4-carbamimidoylphenylamino)methyl)-1-methyl-N-(pyridin-2-yl)-1H-benzo[d]imidazole-5-carboxamido)propanamido)butyl)-N1-(15-oxo-19-((3aS,4S,6aR)-2-oxohexahydro-1H-thieno[3,4-d]imidazol-4-yl)-4,7,10-trioxa-14-azanonadecyl)-2-(4-(3-(trifluoromethyl)-3H-diazirin-3-yl)benzamido)succinamide from NQO2 in human K562 cell lysate after 1 hr by capture compound based LC/MS analysis; assay type: cell-free; method in brief: as §2
[4] = Inhibition of human alpha thrombin using Boc-Val-Pro-Arg-AMC as substrate after 2 hrs by fluorometric analysis
Method in brief: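 Human α-thrombin at 5.5 ng/mL final with Boc-Val-Pro-Arg-AMC (15 μM) in 50 mM Tris pH 7.5, 150 mM NaCl, 0.05% Tween 20. Compound tested as 16 two-fold dilutions in DMSO, 2.5 mM to 75 nM. Incubated 2 h at room temperature; fluorescence read at ex 355, em 460 nm for percent inhibition.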

[5] = biological target: Adenosine kinase (Homo sapiens) (UniProt P55263); test: (§4) Displacement of 3-(1-methyl-N-(pyridin-2-yl)-2-((4-(N-((S)-6,9,25-trioxo-29-((3aS,4S,6aR)-2-oxohexahydro-1H-thieno[3,4-d]imidazol-4-yl)-8-(4-(3-(trifluoromethyl)-3H-diazirin-3-yl)benzamido)-14,17,20-trioxa-5,10,24-triazanonacosyl)carbamimidoyl)phenylamino)methyl)-1H-benzo[d]imidazole-5-carboxamido)propanoic acid from ADK in human HepG2 cell lysate after 1 hr by capture compound based LC/MS analysis; assay type: cell-free; method in brief: as §2
Sequence of Adenosine kinase (Homo sapiens) (P55263 2-362 limits assumed): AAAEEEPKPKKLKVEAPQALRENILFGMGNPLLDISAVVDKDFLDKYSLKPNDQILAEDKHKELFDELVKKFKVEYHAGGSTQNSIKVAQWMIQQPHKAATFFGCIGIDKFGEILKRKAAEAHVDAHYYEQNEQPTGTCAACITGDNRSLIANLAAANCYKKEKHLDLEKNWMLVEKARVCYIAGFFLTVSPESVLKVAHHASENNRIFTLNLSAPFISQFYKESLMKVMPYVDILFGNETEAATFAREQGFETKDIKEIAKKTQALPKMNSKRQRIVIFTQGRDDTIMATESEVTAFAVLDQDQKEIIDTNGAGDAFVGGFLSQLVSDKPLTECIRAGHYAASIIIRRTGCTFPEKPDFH

[6] = biological target: T1, Ribosyldihydronicotinamide dehydrogenase [quinone] (Homo sapiens); test: as §3, with “liver microsomes” for “K562 cell lysate”, “Western blot” for “capture compound based LC/MS”; details: Microsome
Method in brief: (§5)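 NQO2 capture from HepG2 or K562 lysate, or from pooled human liver microsomes, with capture compound (1 h, 4 °C) after 30 min competitor preincubation. UV cross-linked 10 min and streptavidin pulldown. Detection by Western blot: anti-NQO2 1:500, then HRP anti-rabbit secondary 1:1000.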

[7] = biological target: T1, Ribosyldihydronicotinamide dehydrogenase [quinone] (Homo sapiens); test: as §4, with “NQO2” for “ADK”, “liver microsomes” for “HepG2 cell lysate”, “Western blot” for “capture compound based LC/MS”; details: Microsome; method in brief: as §5
[8] = biological target: Histamine N-methyltransferase (Homo sapiens) (UniProt P50135); test: as §4, with “HNMT” for “ADK”; assay type: cell-free; method in brief: as §2
Sequence of Histamine N-methyltransferase (Homo sapiens) (P50135 whole entry): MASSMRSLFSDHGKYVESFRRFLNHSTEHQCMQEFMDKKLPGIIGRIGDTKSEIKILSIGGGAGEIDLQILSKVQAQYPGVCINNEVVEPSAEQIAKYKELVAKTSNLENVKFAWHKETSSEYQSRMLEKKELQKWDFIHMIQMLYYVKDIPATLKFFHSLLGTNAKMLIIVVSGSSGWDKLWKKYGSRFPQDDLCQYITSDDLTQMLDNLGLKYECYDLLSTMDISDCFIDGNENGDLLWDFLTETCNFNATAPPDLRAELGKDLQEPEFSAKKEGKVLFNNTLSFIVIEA

[9] = biological target: T2, Hypoxia up-regulated protein 1 (Homo sapiens) (UniProt Q9Y4L1); test: as §4, with “HYOU1” for “ADK”; assay type: cell-free; method in brief: as §2
T2 sequence (whole entry): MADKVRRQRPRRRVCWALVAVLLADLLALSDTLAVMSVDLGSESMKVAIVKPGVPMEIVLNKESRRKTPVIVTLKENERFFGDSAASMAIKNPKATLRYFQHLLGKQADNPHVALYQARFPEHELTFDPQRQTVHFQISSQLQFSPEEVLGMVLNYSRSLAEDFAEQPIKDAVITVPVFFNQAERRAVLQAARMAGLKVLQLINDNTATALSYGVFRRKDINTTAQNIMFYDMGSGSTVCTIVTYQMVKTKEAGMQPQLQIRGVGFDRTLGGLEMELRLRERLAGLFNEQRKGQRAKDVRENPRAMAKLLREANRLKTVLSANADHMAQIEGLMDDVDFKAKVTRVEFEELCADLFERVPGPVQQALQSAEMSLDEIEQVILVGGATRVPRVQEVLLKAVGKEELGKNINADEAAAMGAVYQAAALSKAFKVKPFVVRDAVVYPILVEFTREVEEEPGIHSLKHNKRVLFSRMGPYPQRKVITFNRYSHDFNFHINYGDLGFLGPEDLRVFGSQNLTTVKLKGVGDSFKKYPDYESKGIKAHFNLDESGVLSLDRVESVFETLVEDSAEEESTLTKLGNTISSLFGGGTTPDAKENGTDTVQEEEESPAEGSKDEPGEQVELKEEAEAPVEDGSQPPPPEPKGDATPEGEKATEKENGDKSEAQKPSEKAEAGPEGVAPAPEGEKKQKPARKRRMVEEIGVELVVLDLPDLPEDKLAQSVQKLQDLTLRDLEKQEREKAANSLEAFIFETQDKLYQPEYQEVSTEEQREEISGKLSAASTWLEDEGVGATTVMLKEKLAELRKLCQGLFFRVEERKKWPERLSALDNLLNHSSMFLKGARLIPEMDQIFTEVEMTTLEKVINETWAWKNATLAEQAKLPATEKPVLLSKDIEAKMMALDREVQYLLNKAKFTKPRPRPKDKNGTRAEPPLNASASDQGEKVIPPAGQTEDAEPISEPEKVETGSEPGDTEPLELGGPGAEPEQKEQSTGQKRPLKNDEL

[10] = biological target: T1, Ribosyldihydronicotinamide dehydrogenase [quinone] (Homo sapiens); test: as §3, with “lysate at 100 uM” for “lysate”, “Western blot” for “capture compound based LC/MS”; assay type: cell-free; method in brief: as §5
[11] = biological target: T1, Ribosyldihydronicotinamide dehydrogenase [quinone] (Homo sapiens); test: Displacement of (S)-N4-(4-(3-(2-((4-carbamimidoylphenylamino)methyl)-1-methyl-N-(pyridin-2-yl)-1H-benzo[d]imidazole-5-carboxamido)propanamido)butyl)-N1-(15-oxo-19-((3aS,4S,6aR)-2-oxohexahydro-1H-thieno[3,4-d]imidazol-4-yl)-4,7,10-trioxa-14-azanonadecyl)-2-(4-(3-(trifluoromethyl)-3H-diazirin-3-yl)benzamido)succinamide from NQO2 in human HepG2 cell lysate at 100 uM after 1 hr by Western blot analysis; assay type: cell-free; method in brief: as §5
[12] = biological target: T1, Ribosyldihydronicotinamide dehydrogenase [quinone] (Homo sapiens); test: Displacement of (S)-N4-(4-(3-(2-((4-carbamimidoylphenylamino)methyl)-1-methyl-N-(pyridin-2-yl)-1H-benzo[d]imidazole-5-carboxamido)propanamido)butyl)-N1-(15-oxo-19-((3aS,4S,6aR)-2-oxohexahydro-1H-thieno[3,4-d]imidazol-4-yl)-4,7,10-trioxa-14-azanonadecyl)-2-(4-(3-(trifluoromethyl)-3H-diazirin-3-yl)benzamido)succinamide from human recombinant NQO2 after 1 hr by silver staining-based SDS PAGE analysis; method in brief: as §1
[13] = biological target: Heterogeneous nuclear ribonucleoproteins C1/C2 (Homo sapiens) (UniProt P07910); test: as §4, with “HNRPC” for “ADK”; assay type: cell-free; method in brief: as §2
Sequence of Heterogeneous nuclear ribonucleoproteins C1/C2 (Homo sapiens) (P07910 whole entry): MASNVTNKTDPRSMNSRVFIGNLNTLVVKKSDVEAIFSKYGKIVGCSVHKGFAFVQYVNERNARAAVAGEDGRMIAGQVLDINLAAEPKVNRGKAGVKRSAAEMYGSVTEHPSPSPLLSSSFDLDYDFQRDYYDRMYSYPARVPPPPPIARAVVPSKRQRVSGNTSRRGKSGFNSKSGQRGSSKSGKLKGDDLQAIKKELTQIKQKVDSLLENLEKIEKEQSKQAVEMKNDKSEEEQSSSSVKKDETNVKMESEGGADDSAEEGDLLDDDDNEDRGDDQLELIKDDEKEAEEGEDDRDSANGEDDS

[14] = biological target: T1, Ribosyldihydronicotinamide dehydrogenase [quinone] (Homo sapiens); test: Displacement of 3-(1-methyl-N-(pyridin-2-yl)-2-((4-(N-((S)-6,9,25-trioxo-29-((3aS,4S,6aR)-2-oxohexahydro-1H-thieno[3,4-d]imidazol-4-yl)-8-(4-(3-(trifluoromethyl)-3H-diazirin-3-yl)benzamido)-14,17,20-trioxa-5,10,24-triazanonacosyl)carbamimidoyl)phenylamino)methyl)-1H-benzo[d]imidazole-5-carboxamido)propanoic acid from human recombinant NQO2 after 1 hr by silver staining-based SDS PAGE analysis; method in brief: as §1

Activity [1]: Active
Activity [2]: Active
Activity [3]: Active
IC50 [4]: 13.8 nM
Activity [5]: Active
Activity [6]: Active
Activity [7]: Active
Activity [8]: Active
Activity [9]: Active
Activity [10]: Active
Activity [11]: Active
Activity [12]: Active
Activity [13]: Active
Activity [14]: Active
Compound: Cn1c(CNc2ccc(C(=N)N)cc2)nc2cc(C(=O)N(CCC(=O)O)c3ccccn3)ccc21 [DABIGATRAN]
